Experimental data taken from ChEMBL document CHEMBL5352504, “PINK1-Dependent Mitophagy Inhibits Elevated Ubiquitin Phosphorylation Caused by Mitochondrial Damage” (J Med Chem, 2023).
Activity calls are given as the source filed them. The rule behind the calls is not given here.

Assays:
[1] = target: Serine/threonine-protein kinase PINK1, mitochondrial (Mus musculus) (UniProt Q99MQ3); test: Activation of mouse PINK1 in mouse astrocytes assessed increase in ubiquitin serine 65 phosphorylation at 50 uM incubated for 24 hrs by ELISA analysis; assay type: cell-based; conditions: Astrocyte, filed as activator
Method in brief: (§1)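 Primary cortical astrocytes came from postnatal day 3 C57BL/6J pups and were used at 70–90% confluence (7–10 days in vitro). Lysates (HEPES/NP-40 lysis, pellet resuspended in RIPA) went to pS65-Ub ELISA. Signal was normalised per μg protein (BCA); mean ± SEM, n = 8.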

[2] = target: Serine/threonine-protein kinase PINK1, mitochondrial (Homo sapiens) (UniProt Q9BXM7); test: Activation of PINK1 in human HeLa cells transfected with Parkin assessed as prevention of OPA1 cleavage at 50 uM incubated for 1 hr by Western blot analysis; assay type: cell-based
Method in brief: (§2)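 HeLa cells transfected with Parkin were exposed to 50 μM compound for 1 h, with 10 μM CCCP for 3 h as a control. Cells were then lysed and immunoblotted for pSer65 Parkin, total Parkin, OPA1 and GAPDH (loading control). Untreated transfected and untransfected cells were included. Blots are representative of three repeat experiments.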

[3] = target: T1, Serine/threonine-protein kinase Pink1, mitochondrial (Tribolium castaneum) (UniProt D6WMX4); test: Inhibition of recombinant Tribolium castaneum PINK1 using human ubiquitin as substrate assessed as substrate phosphorylation upto 100 uM
T1 sequence (whole entry): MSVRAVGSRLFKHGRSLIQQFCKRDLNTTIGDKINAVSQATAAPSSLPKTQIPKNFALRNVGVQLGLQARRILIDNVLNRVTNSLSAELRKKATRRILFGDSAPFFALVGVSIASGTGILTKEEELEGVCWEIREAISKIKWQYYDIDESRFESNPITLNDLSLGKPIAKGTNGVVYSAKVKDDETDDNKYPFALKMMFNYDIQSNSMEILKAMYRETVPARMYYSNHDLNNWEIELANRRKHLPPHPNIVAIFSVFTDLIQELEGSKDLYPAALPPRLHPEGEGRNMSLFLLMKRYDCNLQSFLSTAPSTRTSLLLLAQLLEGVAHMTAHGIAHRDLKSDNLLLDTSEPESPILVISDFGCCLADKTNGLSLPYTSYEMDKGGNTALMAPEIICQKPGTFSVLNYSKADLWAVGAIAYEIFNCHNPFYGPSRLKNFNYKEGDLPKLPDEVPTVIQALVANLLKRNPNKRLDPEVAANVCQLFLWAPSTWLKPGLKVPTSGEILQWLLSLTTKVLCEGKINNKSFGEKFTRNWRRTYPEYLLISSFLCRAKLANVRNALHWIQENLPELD

[4] = target: T1, Serine/threonine-protein kinase Pink1, mitochondrial (Tribolium castaneum); test: Inhibition of recombinant Tribolium castaneum PINK1 using human Parkin as substrate assessed as substrate phosphorylation upto 100 uM
HeLa [5] = test: Induction of mitophagy in human HeLa cells transfected with YFP-Parkin assessed as effect on Parkin localization at 50 uM incubated for 24 hrs by Hoechst 33258 staining based immunofluorescence analysis; assay type: functional, cell-based
Method in brief: (§3)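 YFP-Parkin-transfected HeLa cells were left untreated or exposed to 50 μM compound alone for 24 h. Cells were PFA-fixed, Triton-permeabilised and immunostained for pSer65-Ub and TOM20 with Hoechst. Confocal imaging assessed mitochondrial fragmentation, YFP-Parkin localisation and ubiquitin phosphorylation.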

MEF [6] = test: Induction of mitophagy in wild-type PINK1 harboring mouse immortalized MEF cells overexpressing HA-tagged Parkin assessed as increase in mitophagy at 5 uM incubated for 16 hrs by flow cytometry analysis; assay type: functional, cell-based
Method in brief: (§4)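 Immortalised MEFs from PINK1 WT or KO mito-QC littermate embryos, overexpressing HA-Parkin, were treated for 16 h. Cells were trypsinised, fixed in 3.7% formaldehyde/200 mM HEPES pH 7.0 and analysed by flow cytometry (≥2 × 10^4 cells). Living cells were gated on scatter, and the untreated-condition gate was applied to all conditions. Percent cells undergoing mitophagy was taken from the GFP/mCherry ratio; n = 3, two-way ANOVA with Sidak test.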

HeLa [7] = test: Induction of mitophagy in human HeLa cells transfected with YFP-Parkin assessed as parkin localization in mitochondria at 50 uM preincubated for 24 hrs followed by CCCP stimulation and measured after 1 hr hr by Hoechst 33258 staining based immunofluorescence analysis; assay type: functional, cell-based
Method in brief: (§5)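 YFP-Parkin HeLa cells were pretreated with 50 μM compound for 24 h, then given 10 μM CCCP or niclosamide for 1 h. Cells were fixed in chilled 4% PFA, permeabilised with 0.1% Triton, blocked in BSA, then immunostained overnight at 4 °C for pSer65-Ub and TOM20 with Hoechst. YFP-Parkin was imaged by confocal microscopy (40× oil). pUb mitochondrial localisation was quantified from images.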

HeLa [8] = test: Induction of mitophagy in YFP-Parkin-transfected human HeLa cells assessed as effect on ubiquitin phosphorylation at 50 uM incubated for 24 hrs by Hoechst 33258 staining based immunofluorescence analysis; assay type: functional, cell-based; method in brief: as §3
MEF [9] = test: Induction of mitophagy in PINK1 knockout mouse immortalized MEF cells overexpressing HA-tagged Parkin assessed as increase in mitophagy at 5 uM incubated for 16 hrs by flow cytometry analysis; assay type: functional, cell-based; method in brief: as §4
HeLa [10] = test: Induction of mitophagy in human HeLa cells transfected with YFP-Parkin assessed as effect on mitochondrial fragmentation at 50 uM incubated for 24 hrs by Hoechst 33258 staining based immunofluorescence analysis; assay type: functional, cell-based; method in brief: as §3
[11] = target: Serine/threonine-protein kinase PINK1, mitochondrial (Mus musculus) (UniProt Q99MQ3); test: Activation of mouse PINK1 in mouse astrocytes assessed ubiquitin serine 65 phosphorylation at 50 uM preincubated for 24 hrs followed by valinomycin treatment for 5 hrs by ELISA; assay type: cell-based; conditions: Astrocyte, time 29.0 hrs; method in brief: as §1
HeLa [12] = test: Inhibition of CCCP-induced ubiquitin phosphorylation at serine 65 residue in human HeLa cells transfected with YFP-Parkin at 50 uM preincubated for 24 hrs followed by CCCP stimulation and measured after 1 hr hr by Hoechst 33258 staining based immunofluorescence analysis; assay type: cell-based; conditions: time 25.0 hrs; method in brief: as §5
[13] = target: Serine/threonine-protein kinase PINK1, mitochondrial (Homo sapiens) (UniProt Q9BXM7); test: Activation of PINK1 in human HeLa cells transfected with Parkin assessed as increase in Parkin phosphorylation at serine 65 at 50 uM incubated for 1 hr by Western blot analysis; assay type: cell-based; method in brief: as §2
HeLa [14] = test: Induction of mitochondrial membrane depolarization in human HeLa cells overexpressing Parkin assessed as OPA1 cleavage at 10 uM and measured after 3 hrs by Western blot analysis; assay type: functional, cell-based
Method in brief: (§6)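 Parkin-transfected HeLa (DMEM, 10% FBS, 37 °C, 5% CO2) treated 3 h with 10 μM agent (CCCP control arm), with or without 24 h pre-treatment at 50 μM. Lysed in Tris pH 7.5 buffer with phosphatase/protease inhibitors, protein by Bradford, boiled in SDS buffer, immunoblotted for pUb Ser65, OPA1 (cleavage as depolarization read-out) and GAPDH loading control.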

[15] = target: Serine/threonine-protein kinase PINK1, mitochondrial (Homo sapiens) (UniProt Q9BXM7); test: Activation of human PINK1 in human HeLa cells overexpressing Parkin assessed as phosphorylation of ubiquitin at serine 65 at 10 uM and measured after 3 hr by Western blot analysis; assay type: cell-based; conditions: filed as activator; method in brief: as §6
MEF [16] = test: Induction of mitophagy in PINK1 knockout mouse immortalized MEF cells overexpressing HA-tagged Parkin assessed as increase in mitophagy at 20 uM incubated for 16 hrs by flow cytometry analysis; assay type: functional, cell-based
Method in brief: (§7)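 Immortalized MEFs from littermate PINK1 WT or KO mito-QC embryos (mCherry-GFP-FIS1 reporter), overexpressing HA-Parkin; 2.5 × 10^5 cells seeded day before, treated 16 h. Trypsinized, fixed in 3.7% formaldehyde/200 mM HEPES pH 7.0, ≥2 × 10^4 cells acquired by flow cytometry; live cells gated, percent mitophagy from GFP/mCherry ratio using untreated-cell gate; n = 3; two-way ANOVA with Sidak test.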

MEF [17] = test: Induction of mitophagy in wild-type PINK1 harboring mouse immortalized MEF cells overexpressing HA-tagged Parkin assessed as increase in mitophagy at 20 uM incubated for 16 hrs by flow cytometry analysis; assay type: functional, cell-based; method in brief: as §7

Serine/threonine-protein kinase PINK1, mitochondrial (Homo sapiens), sequence (Q9BXM7 whole entry): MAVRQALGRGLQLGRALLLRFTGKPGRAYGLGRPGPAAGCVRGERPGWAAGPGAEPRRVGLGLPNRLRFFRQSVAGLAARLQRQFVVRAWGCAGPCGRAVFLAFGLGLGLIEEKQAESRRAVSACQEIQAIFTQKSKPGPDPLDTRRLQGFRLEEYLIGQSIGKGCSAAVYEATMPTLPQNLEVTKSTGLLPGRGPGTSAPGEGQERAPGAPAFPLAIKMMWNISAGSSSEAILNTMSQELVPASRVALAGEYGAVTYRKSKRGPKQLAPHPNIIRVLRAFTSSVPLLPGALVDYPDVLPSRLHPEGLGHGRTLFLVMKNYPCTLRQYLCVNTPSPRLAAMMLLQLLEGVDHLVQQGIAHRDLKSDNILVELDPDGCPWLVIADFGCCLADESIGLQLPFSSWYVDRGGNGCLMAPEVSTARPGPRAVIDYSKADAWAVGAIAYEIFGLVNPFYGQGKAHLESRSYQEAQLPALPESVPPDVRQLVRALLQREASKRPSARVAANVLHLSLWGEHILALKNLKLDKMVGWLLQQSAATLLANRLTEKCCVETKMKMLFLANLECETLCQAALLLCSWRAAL
Serine/threonine-protein kinase PINK1, mitochondrial (Mus musculus), sequence (Q99MQ3 whole entry): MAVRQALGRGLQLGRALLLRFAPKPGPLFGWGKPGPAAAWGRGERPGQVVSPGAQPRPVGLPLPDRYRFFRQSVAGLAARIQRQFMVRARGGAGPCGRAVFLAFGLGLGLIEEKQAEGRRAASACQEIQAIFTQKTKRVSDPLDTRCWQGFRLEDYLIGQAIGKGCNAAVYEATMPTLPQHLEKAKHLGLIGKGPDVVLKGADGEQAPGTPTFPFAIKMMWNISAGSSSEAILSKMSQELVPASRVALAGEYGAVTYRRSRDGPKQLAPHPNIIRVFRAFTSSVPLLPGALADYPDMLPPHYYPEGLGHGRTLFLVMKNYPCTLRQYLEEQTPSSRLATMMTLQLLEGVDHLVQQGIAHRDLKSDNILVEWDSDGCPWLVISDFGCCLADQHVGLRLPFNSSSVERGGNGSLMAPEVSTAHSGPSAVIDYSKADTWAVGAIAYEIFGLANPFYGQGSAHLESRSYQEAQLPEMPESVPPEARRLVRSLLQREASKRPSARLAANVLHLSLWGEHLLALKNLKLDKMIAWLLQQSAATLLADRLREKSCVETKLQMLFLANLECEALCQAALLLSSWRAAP

OC[C@H]1O[C@@H](n2cnc3c(NCc4ccccc4)ncnc32)[C@H](O)[C@@H]1O
Activity [1]: Active
Activity [2]: inactive
inhibition [3]: inactive
inhibition [4]: inactive
Activity (HeLa [5]): inactive
Activity (MEF [6]): Active
Activity (HeLa [7]): Active
Activity (HeLa [8]): inactive
Activity (MEF [9]): inactive
Activity (HeLa [10]): inactive
Activity [11]: inactive
inhibition (HeLa [12]): Active
Activity ([13]; filed as activator): Active

Oc1ccc(CCNc2ncnc3[nH]cnc23)cc1
Activity [13]: inactive

OC[C@H]1O[C@@H](n2cnc3c(NC4CCCC4)ncnc32)[C@H](O)[C@@H]1O
Activity [2]: inactive
Activity ([13]; filed as activator): Active

OC[C@H]1O[C@@H](n2cnc3c(NCCc4ccc(O)cc4)ncnc32)[C@H](O)[C@@H]1O
Activity [2]: inactive
Activity ([13]; filed as activator): Active

c1nc(NC2CCCC2)c2nc[nH]c2n1
Activity [13]: inactive

O=C(Nc1ccc([N+](=O)[O-])cc1Cl)c1cc(Cl)ccc1O
Activity (HeLa [14]): Active
Activity [15]: Active

CNc1ncnc2c1ncn2[C@@H]1O[C@H](CO)[C@@H](O)[C@H]1O
Activity [1]: Active
Activity [2]: inactive
Activity (HeLa [5]): inactive
Activity (HeLa [7]): inactive
Activity (HeLa [8]): inactive
Activity (HeLa [10]): inactive
Activity [11]: inactive
inhibition (HeLa [12]): inactive
Activity ([13]; filed as activator): Active

N#CC(C#N)=NNc1cccc(Cl)c1
Activity (HeLa [14]): Active
Activity (MEF [16]): inactive
Activity (MEF [17]): Active
Activity [15]: Active

CC(C)(C)CNc1ncnc2c1ncn2[C@@H]1O[C@H](CO)[C@@H](O)[C@H]1O
Activity [2]: inactive
Activity [13]: inactive
